Data reported in ChEMBL document CHEMBL1909510, “Synthesis and evaluation of cytotoxic effects of hanultarin and its derivatives” (Bioorg Med Chem Lett, 2011).
Calls of active or inactive are those of the source. No cut-off for these calls is given here.

How the values were obtained:
Assay type in all cases: functional, cell-based
[1] = test system: SK-MEL-2; assay: Cytotoxicity against human SK-MEL-2 cells after 48 hrs by sulforhodamine B assay; conditions: SK-MEL-2, 48 h
Procedure, shortened: (§1)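 SRB assay, done in triplicate on each cell line across 1.56–50 µg/mL; IC50 determined per cell line. Lines are A549 (human lung cancer), B16F10 (mouse melanoma), HCT-15 (human colon), SKOV3 (human ovary) and SKMel2 (human skin).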

[2] = test system: SK-OV-3; assay: Cytotoxicity against human SKOV3 cells after 48 hrs by sulforhodamine B assay; conditions: SK-OV-3, 48 h; procedure, shortened: as §1
[3] = test system: HCT-15; assay: Cytotoxicity against human HCT15 cells after 48 hrs by sulforhodamine B assay; conditions: HCT-15, 48 h; procedure, shortened: as §1
[4] = test system: A549; assay: Cytotoxicity against human A549 cells after 48 hrs by sulforhodamine B assay; conditions: A549, 48 h; procedure, shortened: as §1
[5] = test system: B16-F10; assay: Cytotoxicity against mouse B16F10 cells after 48 hrs by sulforhodamine B assay; conditions: B16-F10, 48 h; procedure, shortened: as §1
[6] = test system: A549; assay: Induction of microtubule disruption in human A549 cells at IC50 after 48 hrs by immunocytochemical analysis
[7] = test system: A549; assay: Induction of actin disruption in human A549 cells at IC50 after 48 hrs by immunocytochemical analysis
[8] = test system: A549; assay: Induction of nucleus disruption in human A549 cells at IC50 after 48 hrs by immunocytochemical analysis

| Compound | IC50 [1] [µM] | IC50 [2] [µM] | IC50 [3] [µM] | IC50 [4] [µM] | IC50 [5] [µM] | Activity [6] | Activity [7] | Activity [8] |
| --- | --- | --- | --- | --- | --- | --- | --- | --- |
| COc1cc(CC(=O)OC[C@H](Cc2ccc(O)c(OC)c2)[C@H](CO)Cc2ccc(O)c(OC)c2)ccc1O (racemic) | > 76 | > 76 | 52.2 | 65.3 | 71.8 |  |  |  |
| COc1cc(CCC(=O)OC[C@H](Cc2ccc(O)c(OC)c2)[C@H](CO)Cc2ccc(O)c(OC)c2)ccc1O (racemic) | 64 | > 74 | 49.6 | 65.7 | 68.4 |  |  |  |
| COc1cc(/C=C/C(=O)OC[C@H](Cc2ccc(O)c(OC)c2)[C@H](CO)Cc2ccc(O)c(OC)c2)ccc1O (racemic) [HANULTARIN] | 17.3 | 63.9 | 29.3 | 29.5 | 21.4 | Active | Active | inactive |
| COc1cc(/C=C/C(=O)OC[C@H](Cc2ccc(O)c(OC)c2)[C@H](COC(=O)/C=C/c2ccc(O)c(OC)c2)Cc2ccc(O)c(OC)c2)ccc1O (racemic) | 8.3 | 21.7 | 8.3 | 7.1 | 9.8 | Active | Active | inactive |
| COc1cc(C[C@@H](CO)[C@H](CO)Cc2ccc(O)c(OC)c2)ccc1O (racemic) [(+)-SECOISOLARICIRESINOL] | > 110 | > 110 | > 110 | > 110 | > 110 |  |  |  |
| COc1cc(CCC(=O)OC[C@H](Cc2ccc(O)c(OC)c2)[C@H](COC(=O)CCc2ccc(O)c(OC)c2)Cc2ccc(O)c(OC)c2)ccc1O (racemic) | 10.3 | 35.9 | 10 | 12.1 | 12.8 | Active | Active | inactive |
| COc1cc(CC(=O)OC[C@H](Cc2ccc(O)c(OC)c2)[C@H](COC(=O)Cc2ccc(O)c(OC)c2)Cc2ccc(O)c(OC)c2)ccc1O (racemic) | 14.2 | 30.8 | 15.9 | 17.5 | 13.3 | Active | Active | inactive |
